Data taken from ChEMBL document CHEMBL1124238, “Methotrexate analogues. 32. Chain extension, alpha-carboxyl deletion, and gamma-carboxyl replacement by sulfonate and phosphonate: effect on enzyme binding and cell-growth inhibition” (J Med Chem, 1988).

How the values were obtained:
[1] = tested on: Folylpolyglutamate synthase (Mus musculus); assay: Inhibition of Folyl-polyglutamate synthase from mouse liver; design: concentration or dose not given beside the values; conditions: concentration not given here
[2] = (§1) Inhibition of Folyl-polyglutamate synthase from mouse liver
How it was run: (§2)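 Partially purified mouse liver enzyme, run at 37 °C for 1 h in Tris buffer pH 8.6 with 20 mM α-thioglycerol. The mixture held 1 mM [3H]-L-glutamic acid, 500 μM folic acid and 500 μM inhibitor. Activity is expressed as percent of untreated control. Ki,s comes from a slope replot of double-reciprocal 1/V versus 1/S plots, and was not determined where inhibition was below 30%.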

Dihydrofolate reductase = molecular target: T1, Dihydrofolate reductase (Mus musculus, UniProt P00375); assay: Inhibition of dihydrofolate reductase (DHFR) in mouse L1210 leukemia cells; type: cell-based
T1 sequence (P00375 whole entry): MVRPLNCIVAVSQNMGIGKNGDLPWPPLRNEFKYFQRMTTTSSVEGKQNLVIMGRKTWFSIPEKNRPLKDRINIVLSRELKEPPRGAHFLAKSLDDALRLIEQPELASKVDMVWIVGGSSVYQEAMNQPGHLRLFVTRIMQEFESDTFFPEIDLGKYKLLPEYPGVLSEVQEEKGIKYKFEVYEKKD

Mus musculus = species on record: Mus musculus; assay: as §1; conditions: concentration not given here
How it was run: as §2

L1210 ( R81) = assay: (§3) Inhibition of cell growth against highly MTX- and AMT-resistant mutant L1210/R81; type: functional, cell-based; conditions: Mus musculus
L1210 [3] = assay: Inhibition of cell growth against cultured L1210 leukemia cells in mouse; type: functional, cell-based
L1210 [4] = assay: as §3; type: functional, cell-based; conditions: Mus musculus

## CN(Cc1cnc2nc(N)nc(N)c2n1)c1ccc(C(=O)NCCCS(=O)(=O)O)cc1
[1]
  inhibition: 18%

## CN(Cc1cnc2nc(N)nc(N)c2n1)c1ccc(C(=O)NCS(=O)(=O)O)cc1
[1]
  inhibition: 19%

## CN(Cc1cnc2nc(N)nc(N)c2n1)c1ccc(C(=O)NC(CCS(=O)(=O)O)C(=O)O)cc1 (stereo not given)
[1]
  inhibition: 59%

## Nc1nc(N)c2nc(CNc3ccc(C(=O)NC(CCCCP(=O)(O)O)C(=O)O)cc3)cnc2n1 (stereo not given)
[2]
  Ki: 155 µM
Dihydrofolate reductase
  IC50: 0.067 µM
Mus musculus
  inhibition: 44%
L1210 ( R81)
  IC50: > 280 µM
L1210 [3]
  IC50: 0.13 µM

## Nc1nc(N)c2nc(CNc3ccc(C(=O)NC(CCP(=O)(O)O)C(=O)O)cc3)cnc2n1 (stereo not given)
[2]
  Ki: 8.4 µM
Dihydrofolate reductase
  IC50: 0.063 µM
Mus musculus
  inhibition: 100%
L1210 ( R81)
  IC50: 240 µM
L1210 [3]
  IC50: 0.067 µM

## Nc1nc(N)c2nc(CNc3ccc(C(=O)NC(CCCP(=O)(O)O)C(=O)O)cc3)cnc2n1 (stereo not given)
[2]
  Ki: 124 µM
Dihydrofolate reductase
  IC50: 0.083 µM
Mus musculus
  inhibition: 52%
L1210 ( R81)
  IC50: > 460 µM
L1210 [3]
  IC50: 0.12 µM

## Nc1nc(N)c2nc(CNc3ccc(C(=O)NC(CCS(=O)(=O)O)C(=O)O)cc3)cnc2n1 (stereo not given)
[1]
  inhibition: 77%

## CN(Cc1cnc2nc(N)nc(N)c2n1)c1ccc(C(=O)NCCP(=O)(O)O)cc1
[1]
  inhibition: 22%

## CCOP(=O)(O)CCCNC(=O)c1ccc(N(C)Cc2cnc3nc(N)nc(N)c3n2)cc1
[1]
  inhibition: 9%

## CN(Cc1cnc2nc(N)nc(N)c2n1)c1ccc(C(=O)NC(CCP(=O)(O)O)C(=O)O)cc1 (stereo not given)
[1]
  inhibition: 53%

## CN(Cc1cnc2nc(N)nc(N)c2n1)c1ccc(C(=O)NCCS(=O)(=O)O)cc1
[1]
  inhibition: 22%

## CN(Cc1cnc2nc(N)nc(N)c2n1)c1ccc(C(=O)NCCCP(=O)(O)O)cc1
[1]
  inhibition: 16%

## Nc1nc(N)c2nc(CNc3ccc(C(=O)NC(CP(=O)(O)O)C(=O)O)cc3)cnc2n1 (stereo not given)
[2]
  Ki: 900 µM
Dihydrofolate reductase
  IC50: 0.55 µM
Mus musculus
  inhibition: 22%
L1210 [4]
  IC50: 390 µM
L1210 [3]
  IC50: 0.25 µM

## CN(Cc1cnc2nc(N)nc(N)c2n1)c1ccc(C(=O)NCCCCS(=O)(=O)O)cc1
[1]
  inhibition: 26%
